# Source: publication PMC7059553 (Science translational medicine, 2018)
# Where two headings read alike, the source gives them in different places.
# What was measured:
# [1] = system: primary human fibroblasts, primary keratinocytes, CCD841 colon epithelial cells; format: cell-based
# TXNRD1 [2] = biological target: T1, TXNRD1 (Rattus norvegicus, UniProt O89049); format: binding
# T1 sequence (O89049 1-499): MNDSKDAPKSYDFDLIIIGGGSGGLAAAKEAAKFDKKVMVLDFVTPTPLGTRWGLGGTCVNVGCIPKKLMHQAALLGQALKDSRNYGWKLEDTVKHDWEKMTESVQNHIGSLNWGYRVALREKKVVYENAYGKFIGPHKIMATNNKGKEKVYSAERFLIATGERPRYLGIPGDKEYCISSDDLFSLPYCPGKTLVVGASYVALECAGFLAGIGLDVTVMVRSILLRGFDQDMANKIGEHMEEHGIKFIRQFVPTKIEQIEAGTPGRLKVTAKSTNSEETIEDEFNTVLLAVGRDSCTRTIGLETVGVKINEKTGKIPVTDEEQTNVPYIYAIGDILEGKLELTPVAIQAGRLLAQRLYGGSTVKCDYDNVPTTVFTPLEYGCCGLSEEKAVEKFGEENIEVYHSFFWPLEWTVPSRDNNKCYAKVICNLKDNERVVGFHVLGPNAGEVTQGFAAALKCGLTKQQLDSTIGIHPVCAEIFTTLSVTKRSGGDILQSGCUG
# FaDu cells [3] = assay: Cellular H2O2 production, Amplex red assay; format: cell-based, human
# Procedure, shortened: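 FaDu cells were grown at 37 °C, 5% CO2 in medium with 10% FBS, 2 mM L-glutamine and 100 μg/mL penicillin/streptomycin. Tests used medium with 10% FBS plus 25 nM sodium selenite. Compound was given in DMSO (0.01% final) across a concentration range or over a time course. H2O2 was read by Amplex red. Runs were in triplicate, shown as mean ± SEM.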
# [4] = system: JNK and p38 phosphorylation in FaDu cells; assay: Western blot of JNK and p38 phosphorylation; format: cell-based, human; conditions: FaDu cells treated for 6 hours
# GPX1 = biological target: T2, GPX1 (Homo sapiens, UniProt P07203); assay: GPX1 inhibition; format: biochemical
# T2 sequence (P07203 1-203): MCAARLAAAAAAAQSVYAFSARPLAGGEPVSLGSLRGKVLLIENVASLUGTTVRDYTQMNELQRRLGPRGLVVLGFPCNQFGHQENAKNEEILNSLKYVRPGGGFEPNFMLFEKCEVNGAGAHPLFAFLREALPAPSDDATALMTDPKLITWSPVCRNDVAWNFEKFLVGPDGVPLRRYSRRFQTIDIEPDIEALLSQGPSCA
# [5] = system: cellular TXNRD activity in FaDu cells; assay: Cellular TXNRD activity, insulin-endpoint assay; format: cell-based, human; conditions: 3 hours of compound exposure
# HCT116 cells [6] = assay: Mitochondrial respiration, Seahorse assay; format: cell-based, human
# [7] = system: MDA-MB-231 xenografts in athymic mice; assay: MDA-MB-231 orthotopic xenograft efficacy study; format: in vivo; conditions: for MDA-MB-231 xenograft tumor growth: 22 days, p<0.0001 vs vehicle
# [8] = system: PyMT-MMTV mice mammary tumors; assay: PyMT-MMTV tumor low frequency dosing study; format: in vivo; conditions: for tumor growth in PyMT-MMTV mice: three weeks; for tumor volumes compared to vehicle controls: mice surviving 20–22 days, p<0.05
# SCID mice = assay: Single dose escalation toxicity study; conditions: mouse, in vivo, iv
# [9] = system: FaDu cell xenografts in SCID mice; assay: Repeated dose study in FaDu xenograft-bearing mice; format: in vivo; conditions: twice a day i.v., 10 mg/kg TRi-1, 15 mg/kg TRi-2 or 10 mg/kg auranofin; for FaDu xenograft tumor growth: four days
# HCT116 cells [10] = assay: Cytotoxicity in HCT116 subclones with altered p53 status or BCL-2 overexpression; format: cell-based, human; conditions: subclones of HCT116 cells
# FaDu cells [11] = assay: Cellular GSH concentrations; format: cell-based, human; conditions: 6 hours at 10×IC50
# FaDu cells [12] = format: cell-based, human
# TXNRD1 [13] = biological target: T1, TXNRD1; assay: SecTRAP activity; format: biochemical
# [14] = system: human TXNRD1 versus human TXNRD2; assay: Inhibition of human TXNRD1 versus human TXNRD2 with DTNB as substrate; format: biochemical; conditions: human recombinant enzymes
# Procedure, shortened: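 Human recombinant TXNRD1 and TXNRD2 were assayed with DTNB as substrate, with activity read by absorbance change. TXNRD1 buffer was 50 mM Tris pH 7.5, 2 mM EDTA and 0.1 mg/mL BSA. Compounds were in DMSO. Results were normalized to DMSO and no-enzyme controls. Triplicates, mean ± SEM.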
# TXNRD1 [15] = biological target: T1, TXNRD1; assay: Reversibility of TXNRD1 inhibition; format: biochemical
# [16] = system: A549 lung carcinoma cells and MEFs; format: cell-based, human, mouse; conditions: for sensitivity of MEFs with the Txnrd1 gene deleted: Txnrd1 -/- vs Txnrd1 fl/fl MEFs
# [17] = Liver microsome stability; format: in vitro ADME
# [18] = system: FaDu cell xenografts in SCID mice; assay: [18F]-FDG PET study of FaDu xenografts; format: in vivo, mouse; conditions: 5 mg/kg i.p. once daily
# Procedure, shortened: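 Male SCID mice carried FaDu xenografts (1×10^6 cells); baseline scan at day 11, with food removed. Isoflurane anaesthesia on a 37 °C pad. [18F]-FDG i.v., 60-min 3D acquisition. Treatment was i.p. once daily (n=8) or vehicle (n=9), rescanned on day 3. SUVmean was taken over ROIs ≥1.8×10^5 Bq/mL, and day 3 was compared with day 0 by paired t-test.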
# NCI-60 cell panel = conditions: read-out: average growth inhibition to 50% (GI50); average over NCI-60 cell panel, screened previously; ref https://dtp.cancer.gov, NSC351105 (TRi-2) and NSC321521 (auranofin); cited from earlier work
# human cancer cell lines = format: cell-based
# FaDu cells [19] = format: cell-based, human; remark: listed apart in the source
# FaDu cells [20] = assay: Cytotoxicity towards FaDu cells, 72 hours; format: cell-based, human; conditions: 72 hours of incubation
# Procedure, shortened: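 Viability of FaDu cells after 72 h with test compound, in medium with 10% FBS and 25 nM sodium selenite, at 37 °C and 5% CO2. DMSO vehicle at 0.01% final. Run in triplicate and reported as mean ± SEM.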
# [21] = HCT116 cells, 30-minute or 5-hour exposure
# [22] = i.p. twice a week, TRi-1 5 mg/kg, auranofin 10 mg/kg
SMILES,potency against non-cancerous cells compared to cancer cell lines [1],thermal stability of NADPH-reduced TXNRD1 upon incubation with compound (TXNRD1 [2]),cellular H2O2 production (FaDu cells [3]),JNK and p38 phosphorylation [4],less efficient in inhibiting GPX1 than TXNRD1 (GPX1),ATP-coupled basal respiration (HCT116 cells [6]; [21]),"tumor growth in PyMT-MMTV mice [8, 22]",tumor volumes compared to vehicle controls [8],toxicity and mouse weight in repeated dose study [9],FaDu xenograft tumor growth [9],resistance upon altered p53 status or BCL-2 overexpression (HCT116 cells [10]),effect on cellular GSH concentrations (FaDu cells [11]),effect of GSH depletion with BSO on cytotoxicity (FaDu cells [12]),cytotoxicity towards MEF cells versus A549 cells [16],sensitivity of MEFs with the Txnrd1 gene deleted [16],metabolism in liver microsomes [17],other results
COc1ccc([N+](=O)[O-])c(S(=O)(=O)c2ccc(Cl)cc2)n1 [TRi-1],reduced potency,stability was increased,increased cellular H2O2 production,efficiently activated JNK and p38 phosphorylation,over 1000 fold,lacked effects on basal respiration,impaired tumor growth,significantly smaller compared to the vehicle controls,no signs of overt toxicity or changes in mouse weight,decreased tumor growth compared to vehicle controls within four days,no apparent resistance,no effect on cellular GSH concentrations,enhanced the cytotoxicity,preferentially toxic towards the A549 cells,additional resistance,rather rapid metabolism,"inhibition of cellular TXNRD activity [5]: equal or greater potency compared to that of auranofin; maximal respiratory capacity (HCT116 cells [6]; [21]): little effect on maximal respiratory capacity; MDA-MB-231 xenograft tumor growth ([7]; 10 mg/kg i.p.): significantly decreased compared to the vehicle controls; complete tumor regression ([7]; 10 mg/kg i.p., n=12): one tumor in the TRi-1 i.p. group completely regressing; systemic toxicity in MDA-MB-231 xenograft study ([7]; 10 mg/kg i.v. or i.p.): no signs of overt systemic toxicity; MDA-MB-231 xenograft tumor growth ([7]; 10 mg/kg i.v.): significantly decreased compared to the vehicle controls; highest administrable dose tolerated without overt signs of toxicity (SCID mice): 10 mg/kg; SecTRAP formation (NADPH-dependent redox cycling with juglone) (TXNRD1 [13]; after inhibition of normal TXNRD1 activity and desalting): maintained substantial NADPH-dependent redox cycling with juglone; specificity for TXNRD1 compared to inhibition of TXNRD2 [14]: 5- to 10 fold; mode of TXNRD1 inhibition (TXNRD1 [15]; with or without NADPH, before and after desalting): irreversibly inhibit TXNRD1 in an NADPH-dependent manner; activated caspase-3 staining in excised xenografts ([18]; between days three and four): increased staining for activated caspase-3; [18F]-FDG uptake in viable parts of the tumors ([18]; day 3 vs day 0): markedly decreased"
"CC(=O)OC[C@H]1O[C@@H]([S-])[C@H](OC(C)=O)[C@@H](OC(C)=O)[C@@H]1OC(C)=O.CCP(CC)CC.[Au+] [auranofin, reference compound]",only displayed lower potency against the CDD841 cells,not with TRi-2 or auranofin,increased cellular H2O2 production,did not activate JNK and p38 phosphorylation as robustly,over 1000 fold,deteriorated ATP-coupled respiration,impaired tumor growth,significantly smaller compared to the vehicle controls,no signs of overt toxicity or changes in mouse weight,decreased tumor growth compared to vehicle controls within four days,no apparent resistance,lowered GSH,enhanced the cytotoxicity,similarly cytotoxic towards these two cell types,minimally affected,rather rapid metabolism,"GI50 (NCI-60 cell panel): 760 nM; cytotoxic potency, side-by-side comparison (human cancer cell lines): on average more potent than TRi-1; GPX1 inhibition (GPX1; preincubated with GPX1 in the absence of GSH, high concentrations): moderate inhibition; maximal respiratory capacity (HCT116 cells [6]): impaired maximal respiratory capacity; survival during observation [8, 22]: two mice in the auranofin group had to be sacrificed due to poor health; SecTRAP formation (NADPH-dependent redox cycling with juglone) (TXNRD1 [13]): maintained substantial NADPH-dependent redox cycling with juglone; TXNRD1 versus TXNRD2 inhibition profile [14]: pan-TXNRD inhibitor; mode of TXNRD1 inhibition (TXNRD1 [15]): irreversibly inhibit TXNRD1 in an NADPH-dependent manner; cytotoxicity in colony-forming assay (FaDu cells [19]): more cytotoxic than TRi-1"
COc1cccc(S(=O)(=O)c2ccc(Cl)cc2)n1 [TRi-62],,,,,,,,,,,,,,,,,cytotoxicity towards FaDu cells (FaDu cells [20]): loss of cytotoxicity
